DENV2 CPE – DENV2-induced cell death inhibition. DENV2-infected cells, cytopathic effect rescue, plate reader. CPE inhibition, % at 9.99 µM. 350,000 tested, 1.7% active. AID 651640; in the data active means CPE inhibition above about 20%, passing the limit was not always enough; inconclusive means no clear call, values can overlap the other calls; tested in BHK-21 cells;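 further: 0% = median of neutral control wells and 100% = median of positive control wells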
S100A4 MyoIIA – blocks human S100A4 binding to myosin IIA peptide; P26447; S100A4/TAMRA-MyoIIA peptide fluorescence polarization; inhibition, % at 10.7 µM; 360,000 tested, 0.14% active; AID 652163;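 active means mean inhibition of at least 70% across replicates, with every replicate also reaching that level; inconclusive means mean inhibition reaches 70% but some replicates fall short; inactive means mean inhibition below 70%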
Target sequence (P26447 whole entry, looked up): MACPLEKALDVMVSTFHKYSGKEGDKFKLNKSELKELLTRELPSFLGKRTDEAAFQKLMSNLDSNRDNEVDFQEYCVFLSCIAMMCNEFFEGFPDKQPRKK
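Assay system: human S100A4 monomer with TAMRA-labelled myosin IIA peptide / Buffer or medium: Calcium-containing HEPES buffer, pH 7.2 / Reagent: TAMRA-labelled myosin IIA heavy-chain peptide probe, 5 nM / Compound: one dose per compound / Timing: polarization read 5 min after assay mix addition, stable 5–60 min / Benchmarks: neutral control DMSO, positive control TFP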
SIRT5 inh – sirtuin-5 (human) deacylase inhibition. Q9NXA8. Purified SirT5, succinyl-peptide AMC, trypsin-coupled fluorescence. inhibition, % at 15 µM. 330,000 tested, 1.1% active; in the data active means inhibition above about 15%; inconclusive means no clear call, values can overlap the other calls
Target sequence (Q9NXA8 whole entry, looked up): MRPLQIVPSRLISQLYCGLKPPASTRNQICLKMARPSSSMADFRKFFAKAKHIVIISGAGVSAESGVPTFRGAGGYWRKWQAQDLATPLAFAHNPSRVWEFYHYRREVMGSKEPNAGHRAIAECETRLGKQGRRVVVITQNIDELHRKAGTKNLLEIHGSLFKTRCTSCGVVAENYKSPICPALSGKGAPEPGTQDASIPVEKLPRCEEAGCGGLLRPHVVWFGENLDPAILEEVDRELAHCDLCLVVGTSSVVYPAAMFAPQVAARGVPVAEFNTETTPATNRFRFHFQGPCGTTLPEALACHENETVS
CaV13 FRET inh – Primary screen for inhibitors of IQ motif and Ca2+-dependent inactivation inhibitor domain binding in CACNA1D, Förster resonance energy transfer in living cells, …; HEK cells, CFP/YFP FRET ICDI-IQ, plate reader, 10 min; percent FRET-ratio fall versus neutral wells; inhibition, % at 12.3 µM; 340,000 tested, 0.098% active;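 active means mean replicate inhibition of at least 30% and at least 1% of replicates passing that level; inconclusive means only one of the two criteria is met; inactive means neither criterion is met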;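 further: 0% = median of the neutral control wells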
AF4-AF9 inh – MLL-AF4/AF9 protein interaction inhibition; AlphaScreen, biotin-AF4 peptide binding to FLAG-AF9; inhibition, % at 10 µM; 350,000 tested, 0.47% active; AID 651704;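 active means every replicate reaching a set inhibition limit, whatever the replicate mean, cut at about 25% in these data; inconclusive means mean inhibition reaches that limit but some replicates miss it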;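 further: 0% = plate neutral control median and 100% = total signal loss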
Alpha interfer – AlphaScreen signal interference counter-screen hit; shares compounds with AF4-AF9 inh; AID 720494; signal luminescence; 530 tested, 45% active; AC50, µM (series often up to 12 µM), without a hit: at the top dose activity change, negative = inhibition; cut-off not given, nearly all actives have AC50 up to about 14 µM
The depositor's hits bear a star; ? = inconclusive; . = no result shown; ! = a repeat was not active. Most compounds without a hit are left out; they make up all but 2.7% or so of the library.

SMILES	DENV2 CPE	S100A4 MyoIIA	SIRT5 inh	CaV13 FRET inh	AF4-AF9 inh	Alpha interfer
O=C(c1ccc(-c2cc(O)c3ncccc3c2)cc1)N1CCNCC1	.	21.1	-1.1	-4.7	91.9*	3.93µM*
C[C@@H]1CN([C@H](C)CO)C(=O)Cc2cc(N(C)C)ccc2O[C@H]1CN(C)Cc1ccc(Oc2ccccc2)cc1	11.1	4.1	2.8	.	43.2*	-39.5%
Cc1ccc(S(=O)(=O)N(C)C[C@@H]2Oc3ccc(NC(=O)Cc4ccccc4)cc3C(=O)N([C@H](C)CO)C[C@H]2C)cc1	4.1	-0.5	-5.5	.	0.0	.
COc1cc(OC)c2c(-c3ccccc3)cc(=O)oc2c1C(CCN1CCOCC1)c1ccc(N(C)C)cc1 (configuration not stated)	-10.9	-1.7	-2.4	-6.4	38.5*	-20.5%
CCCC(=O)Nc1ccc2c(c1)OC[C@@H](C)N(C(=O)CC)C[C@H](C)[C@H](OC)CN(C)C2=O	10.5	38.2	-4.4	.	-4.1	.
O=C(NCC1CC1)[C@@H]1[C@@H](CO)[C@@H]2Cn3c(ccc(C4=CCCC4)c3=O)[C@@H]2N1C(=O)C1CC1	-1.0	1.1	-7.2	.	-2.5	.
COc1ccc(NC(=O)Nc2ccc3c(c2)C(=O)N([C@@H](C)CO)C[C@H](C)[C@H](CN(C)C(=O)Nc2ccc(C(F)(F)F)cc2)OCCCC[C@H](C)O3)cc1	18.6	-5.3	1.7	.	-10.5	.
CNc1cncc(-c2cccc(NS(C)(=O)=O)c2)n1	3.3	21.0	-35.9	-5.9	-2.0	.
COc1cc(OC)c2c(c1C(CCN1CCOCC1)c1ccc(N(C)C)cc1)OC(=O)CC2c1ccc(N(C)C)cc1 (configuration not stated)	4.4	-3.3	-0.3	-10.9	65.3*	13.3µM*
O=C(Cc1ccccc1)N/N=C/c1cc(Br)cc(Br)c1O	-2.5	2.8	0.1	-2.1	-1.6	.
COCC(=O)N1CC2(CCN(Cc3ccccc3)CC2)c2c(n(C)c3cc(OC)ccc23)[C@@H]1CO	6.5	-2.4	.	.	-0.4	.
CN(C)c1ccc(C=c2c3ccccc3n3c2c2ccccc2[n+]3C)cc1	-5.4	-5.2	-0.5	-1.9	51.1*	3.45µM*
CC(=O)NC(CCS(C)(=O)=O)C(=O)Nc1ccc(Cl)c(Cl)c1 (configuration not stated)	17.7	-2.0	1.5	-21.7	-0.3	.
COc1ccc(S(=O)(=O)Nc2ccc3c(c2)C(=O)N([C@H](C)CO)C[C@@H](C)[C@@H](CN(C)S(C)(=O)=O)OCCCC[C@H](C)O3)cc1	0.0	-2.2	-6.8	.	-4.5	.
COc1cc(OC)c2c(-c3ccccc3)cc(=O)oc2c1C(CC(=O)N1CCCC1)c1ccc2c(c1)OCO2 (configuration not stated)	-6.4	17.3	7.4	-11.0	4.8	.
CCN(CCCNc1cc2c(c(N)c1S(=O)(=O)O)C(=O)c1ccccc1C2=O)c1ccccc1	?	13.2	.	-5.0	61.3*	7.64µM*
CCS(=O)(=O)Nc1ccc2c(c1)C(=O)N(C)[C@H]1CC[C@@H](CC(=O)NC)O[C@@H]1CO2	-6.0	-2.1	-2.5	.	-1.4	.
C[C@H]1CCCCO[C@@H](CN(C)Cc2ccc(C(F)(F)F)cc2)[C@@H](C)CN([C@@H](C)CO)C(=O)c2cc(NS(=O)(=O)c3ccccc3)ccc2O1	-0.3	-6.8	12.1	.	1.7	.
CCC(=O)N[C@@H]1C=C[C@@H](CC(=O)NCc2ccccc2OC)O[C@@H]1CO	-2.2	-8.8	-2.5	.	-2.3	.
CCn1c(C)c(C(C)=O)c(N2CCN(c3ccc(OC)cc3)CC2)nc1=S	3.8	-18.4	6.6	-13.0	31.6*	-24.3%
Cc1cc(C(=O)Nc2cccc3c2O[C@H](CN(C)C(=O)NC(C)C)[C@@H](C)CN([C@@H](C)CO)C3=O)n(C)n1	-3.6	-3.4	-2.9	.	-0.5	.
O=C(C1CCCCC1)N1CC2(C1)[C@@H](c1ccccc1)[C@@H](CO)N2Cc1cncnc1	10.6	-46.7	-1.8	.	-1.3	.
C[C@H](CO)N1C[C@H](C)[C@@H](CN(C)C(=O)Nc2cccc3ccccc23)Oc2ccc(NC(=O)CCCN(C)C)cc2C1=O	3.6	6.0	1.3	.	-0.7	.
NC1=NC[C@H](Cc2ccc(O)cc2)N1CCc1cccc2ccccc12	7.4	0.7	.	-0.5	32.1*	-29.2%
C[C@@H]1CN([C@H](C)CO)C(=O)c2cc(NS(=O)(=O)c3ccccc3)ccc2O[C@@H](C)CCCCO[C@H]1CN(C)Cc1ccncc1	6.1	-80.6	3.7	.	-19.5	.
SMILES	DENV2 CPE	S100A4 MyoIIA	SIRT5 inh	CaV13 FRET inh	AF4-AF9 inh	Alpha interfer
CCc1csc(N2[C@@H](C#N)[C@@H](c3ccccc3C3=CCCC3)[C@@H]2CO)n1	-11.7	15.0	1.5	.	4.3	.
CC1(C(=O)NS(=O)(=O)c2ccc(Cl)cc2)CCN1C(=O)COc1ccc(Cl)cc1 (configuration not stated)	1.5	5.6	.	-4.7	-4.4	.
O=C(C[C@@H]1C=C[C@@H](NC(=O)C2CCC2)[C@H](CO)O1)NC1CCC1	0.9	4.1	5.0	.	1.2	.
Cc1ccccc1-c1cnc2c(c1)C(=O)N([C@@H](C)CO)C[C@@H](C)[C@@H](CN(C)Cc1ccncc1)O2	-9.9	-42.1	1.6	.	-3.5	.
COc1ccc(NCc2nn(CC(=O)c3ccc(Br)cc3)c3[n+]2CCCCC3)cc1	-4.4	-2.1	2.3	-2.6	30.1*	-42.6%
O=C(C[C@@H]1CC[C@@H](NC(=O)C2CCOCC2)[C@@H](CO)O1)NCC1CC1	1.2	-11.8	-1.5	.	-0.6	.
CN(C)c1ccc(C=c2c3cc(O)ccc3n3c2cc(-c2ccccc2)[n+]3C)cc1	-3.8	78.9*	3.1	-10.7	77.8*	2.46µM*
COc1ccc(S(=O)(=O)N(C)C[C@@H]2Oc3ccc(NC(=O)NC4CCCCC4)cc3C(=O)N([C@@H](C)CO)C[C@@H]2C)cc1	?	-6.8	-1.1	.	0.7	.
COc1ccc(N2C(=O)CC(N(CCc3ccccc3)C(=O)/C=C/C(=O)O)C2=O)cc1 (configuration not stated)	-2.7	-1.7	-6.0	5.2	-1.3	.
CCc1ccc(-c2nc(CSCC(=O)N3CCN(c4ncccn4)CC3)c(C)o2)cc1	86.5*	11.8	4.1	-6.7	-10.0	0.3%
CC=Cc1ccc2n(c1=O)C[C@H]1[C@H](CO)[C@@H](C(=O)NCc3ccncn3)N(C(=O)NC3CCCC3)[C@@H]21 (mixture of isomers)	.	.	.	.	-2.8	.
CN1CCN(CCCN2c3ccccc3Sc3ccc(S(=O)(=O)N(C)C)cc32)CC1	11.9	0.0	-5.2	-4.7	24.2	.
Nc1ccc(O)c2c1C(=O)c1ccccc1C2=O	13.4	16.6	-1.1	.	37.8*	-30.9%
COc1cc(OC)c2c(-c3ccccc3)cc(=O)oc2c1C(CCN1CCCCC1)c1ccc2c(c1)OCO2 (configuration not stated)	6.6	-2.0	.	-4.8	36.1*	-28.1%
CCN(CC)c1ccc(N=Cc2cc(Br)ccc2O)cc1	-2.6	-22.6	-4.9	-4.0	46.0*	-2.2%
CN(C)CC/C=C1/c2ccc(F)cc2Sc2ccc(Cl)cc21	13.2	7.8	-0.1	4.8	36.3*	-31.2%
CC1CN(C)C(C)c2c1oc1ccc(N)cc21 (configuration not stated)	1.0	-8.3	-3.8	-1.7	35.0*	-25.9%
